Results: ChEMBL document CHEMBL1128310, “Antitumor imidazotetrazines. 32. Synthesis of novel imidazotetrazinones and related bicyclic heterocycles to probe the mode of action of the antitumor drug temozolomide” (J Med Chem, 1995)

Legend:
Raji = assay: In vitro cytotoxicity against Raji cell line; assay type: functional, cell-based; conditions: Homo sapiens
GM892A cell line [1] = assay: (§1) In vitro cytotoxicity against human lymphoblastoid cell (GM892 A); assay type: functional, cell-based
TLX-5 = assay: In vitro cytotoxicity against mouse TLX5 lymphoma cells; assay type: functional, cell-based
Outline: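 Mouse TLX5 lymphoma cells in exponential growth at 2×10^4 cells/mL in RPMI 1640 with 15% FCS, given drug in DMSO, triplicate wells per concentration, 72 h at 37 °C under 5% CO2. Electronic cell counting; percent of DMSO-control growth plotted and IC50 (μM) calculated.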

GM892A cell line [2] = assay: as §1; assay type: functional, cell-based; remark: listed apart in the source
Outline: (§2)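 Mer⁻ GM892A cells in RPMI 1640 with 10% FCS and 1% L-glutamine, seeded at 0.8×10^5 cells/mL and exposed to a range of concentrations in DMSO (≤0.5%) for 72 h. At least three populations per concentration; duplicate cell counts after subtracting the seed number. Growth compared with solvent controls and IC50 (μM) derived.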

[3] = Ratio of cytotoxicity against Raji cells to that of GM892 A cells.; assay type: functional
GM892A cell line [4] = assay: In vitro cytotoxicity against human lymphoblast cell line (GM892 A).; assay type: functional, cell-based; outline: as §2
GM892A cell line [5] = assay: In vitro cytotoxicity against human lymphoblastoid cell line (GM892 A); assay type: functional, cell-based; outline: as §2
[6] = Half life for the hydrolysis of compound in buffers at pH 7.4, at 37 degrees Celsius in incubation mixture - d(G)-d(C) (1:1); assay type: ADME; conditions: buffer with d(G)-d(C) (1:1)
Outline: (§3)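 Compound incubated at 37 °C in 0.1 M phosphate or 0.1 M sodium cacodylate buffer (pH 7.4 or 6.5) with homopolymer oligonucleotide or GMP/CMP, as equimolar nucleotide bases or 10-fold molar excess of bases. Loss of parent was followed by HPLC (0.5% acetic acid in water/methanol 70:30) over about three half-lives. Pseudo-first-order k from log peak area versus time; t1/2 = 0.693/mean k.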

[7] = Mean rate constant for the hydrolysis of compound in buffers at pH 7.4, at 37 degrees Celsius in incubation mixture - d(G)-d(C) (1:1); assay type: ADME; conditions: buffer
Outline: (§4)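 Compound incubated at 37 °C in 0.1 M phosphate or 0.1 M sodium cacodylate buffer (pH 7.4 or 6.5) with homopolymer oligonucleotide or GMP/CMP, as equimolar nucleotide bases or 10-fold molar excess of bases. Parent peak followed by HPLC for about three half-lives. Pseudo-first-order k from log(peak area) versus time, at least 10 points per run, averaged over replicate runs.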

[8] = Mean rate constant for the hydrolysis of compound in buffers at pH 7.4 at 37 degrees Centigrade in incubation mixture - d(A)-d(T) (10:!); assay type: ADME; conditions: buffer; outline: as §4
[9] = Half life for the hydrolysis of compound in buffers at pH 6.5, at 37 degrees Celsius in incubation mixture - d(A)-d(T) (10:1); assay type: ADME; outline: as §3
[10] = Half life for the hydrolysis of compound in buffers at pH 7.4, at 37 degrees Celsius in incubation mixture - d(A)-d(T) (10:1); conditions: buffer with d(A)-d(T) (10:1)
[11] = Half life for the hydrolysis of compound in buffers at pH 7.4, at 37 degrees Centigrade in incubation mixture - 5'-GMP/5'-CMP (1:1); assay type: ADME; conditions: buffer with 5'-GMP/5'-CMP (1:1); outline: as §3
[12] = Half life for the hydrolysis of compound in buffers at pH 7.4 at 37 degrees Celsius in incubation mixture - d(A)-d(T) (10:!); assay type: ADME; conditions: buffer with d(A)-d(T) (10:1); outline: as §3
[13] = Mean rate constant for the hydrolysis of compound in buffers at pH 7.4, at 37 degrees Celsius in incubation mixture - 5'-GMP/5'-CMP (1:1); assay type: ADME; conditions: buffer; outline: as §4
[14] = Half life for the hydrolysis of compound in buffers at pH 6.5, at 37 degrees Celsius in incubation mixture - d(G)-d(C) (10:1); assay type: ADME; outline: as §3
[15] = Mean rate constant for the hydrolysis of compound in buffers at pH 7.4, at 37 degrees Celsius in incubation mixture - d(A)-d(T) (10:1); conditions: buffer
[16] = Mean rate constant for the hydrolysis of compound in buffers at pH 7.4, at 37 degrees Celsius in incubation mixture - d(A)-d(T) (1:1); assay type: ADME; conditions: buffer; outline: as §4
[17] = Half life for the hydrolysis of compound in buffers at pH 7.4, at 37 degrees Celsius in incubation mixture - d(A)-d(T) (1:1); assay type: ADME; conditions: buffer with d(A)-d(T) (1:1); outline: as §3
[18] = Half life for the hydrolysis of compound in buffers at pH 7.4, at 37 degrees Centigrade in incubation mixture - d(G)-d(C) (10:1); assay type: ADME; outline: as §3

Cn1nnc2c(C(=O)NCCCN(CCCN)CCCCN)ncn2c1=O
IC50 (Raji): > 500 µM | IC50 (GM892A cell line [1]): > 500 µM

NC(=O)c1ccc(NC(=O)c2ncn3c(=O)n(CCCl)nnc23)cc1
IC50 (TLX-5): 37 µM

NC(=O)c1ccccc1NC(=O)c1ncn2c(=O)n(CCCl)nnc12
IC50 (TLX-5): 13 µM

O=C(Nc1ccccc1)c1ncn2c(=O)n(CCCl)nnc12
IC50 (TLX-5): 1.25 µM

CNC(=O)c1nnc2c(O)n(C)nnc1-2
IC50 (Raji): > 500 µM | IC50 (GM892A cell line [1]): > 500 µM

CN(C)/N=N/c1[nH]cnc1C(N)=O [DACARBAZINE]
IC50 (Raji): 128 µM | IC50 (GM892A cell line [2]): 14 µM | Ratio [3]: 9

Nc1nc(O)cc(-c2ccc(NC(=O)c3ncn4c(=O)n(CCCl)nnc34)cc2)n1
IC50 (TLX-5): 25 µM

CCn1nnc2cc(C(N)=O)ccc2c1=O
IC50 (TLX-5): 108 µM

Cn1nnc2c(C(N)=O)ncn2c1=O [TEMOZOLOMIDE]
IC50 (Raji): 175 µM | IC50 (TLX-5): 5 µM | Ratio [3]: 23 | IC50 (GM892A cell line [4]): 7.6 µM

O=C(O)c1ncn2c(=O)n(CCCl)nnc12
IC50 (TLX-5): 15.8 µM

NC(=O)c1ccc2c(=O)n(CCCl)nnc2c1
IC50 (TLX-5): 350 µM

NC(=O)c1cccc2c(=O)n(-c3ccccc3)nnc12
IC50 (TLX-5): > 500 µM

NC(=O)c1ncn2c(=O)n(CCCl)nnc12 [MITOZOLOMIDE]
IC50 (GM892A cell line [5]): 4.8 µM | IC50 (Raji): 39 µM | half-life [6]: 1.22 h | Mean rate constant [7]: 0.0094 min⁻¹ | IC50 (TLX-5): 2.5 µM | Ratio [3]: 8.1 | Mean rate constant [8]: 0.0122 min⁻¹ | T1/2 ([9]; buffer): 5.777 h | half-life ([9]; buffer with d(A)-d(T) (10:1)): 7.45 h | half-life [10]: 1.24 h | half-life [11]: 1.18 h | half-life [12]: 0.947 h | Mean rate constant [13]: 0.00979 min⁻¹ | T1/2 ([14]; buffer): 5.747 h | half-life ([14]; buffer with d(G)-d(C) (10:1)): 7.5 h | Mean rate constant [15]: 0.00932 min⁻¹ | Mean rate constant [16]: 0.00915 min⁻¹ | half-life [17]: 1.26 h | T1/2 ([18]; buffer): 0.947 h | half-life ([18]; buffer with d(G)-d(C) (10:1)): 1.27 h

CN(N=O)C(N)=O.Cl.Cl.Cl
IC50 (Raji): 259 µM | Ratio [3]: 7.4 | IC50 (GM892A cell line [1]): 35 µM

CCn1nnc2c(C(N)=O)cccc2c1=O
IC50 (TLX-5): 325 µM

NC(=O)c1cccc2c(O)nnnc12
IC50 (TLX-5): 400 µM

NC(=O)c1ccc(NC(=O)c2ncn3c(=O)n(CCCl)nnc23)c(C(N)=O)c1
IC50 (TLX-5): 375 µM

NC(=O)Cn1nnc2c(C(N)=O)cccc2c1=O
IC50 (TLX-5): > 500 µM

NC(=O)c1cccc2c(=O)n(CCCl)nnc12
IC50 (TLX-5): 225 µM

NC(=O)c1ccc2c(=O)n(-c3ccccc3)nnc2c1
IC50 (TLX-5): 140 µM

Cn1nnc2cc(C(N)=O)ccc2c1=O
IC50 (TLX-5): 380 µM

NC(=O)c1cccc(NC(=O)c2ncn3c(=O)n(CCCl)nnc23)c1
IC50 (TLX-5): 35 µM

CCn1nnc2c(C(N)=O)ncn2c1=O
IC50 (Raji): 435 µM | Ratio [3]: 2.4 | IC50 (GM892A cell line [1]): 180 µM

Cn1nnc2c(C(N)=O)cnn2c1=O
IC50 (Raji): 270 µM | Ratio [3]: 51 | IC50 (GM892A cell line [1]): 5.3 µM

Cn1nnc2c(C(N)=O)cccc2c1=O
IC50 (TLX-5): > 500 µM
